Data taken from ChEMBL document CHEMBL1240495, “Alpha,beta-unsaturated N-acylpyrrole peptidyl derivatives: new proteasome inhibitors” (J Med Chem, 2010).
Peptide text beside a SMILES is read from it. * marks the point of attachment. Cbz = O=C(OCc1ccccc1)*

What was measured:
[1] = Inhibition of chymotrypsin-like activity of 20S proteasome in human LCL cells after 12 hrs
[2] = test system: 20S proteasome beta5 subunit (Homo sapiens); assay: Inhibition of chymotrypsin-like activity of 20S proteasome beta5 in human LCL cells after 12 hrs by in vivo assay
[3] = Inhibition of trypsin-like activity of 20S proteasome beta 2 in human LCL cells after 12 hrs by in vivo assay
Method in brief: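 LCLs exposed to inhibitor for 12 h at 37 °C. Proteasomes then partially purified and incubated 30 min at 37 °C in activity buffer with Suc-LLVY-AMC (chymotrypsin-like), Boc-LRR-AMC (trypsin-like) or Z-LLE-AMC (postacidic). Fluorescence read at ex 360/em 465 nm.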

[4] = Inhibition of trypsin-like activity of 20S proteasome beta2 from human LCL cells after 30 mins
[5] = test system: 20S proteasome beta1 subunit (Homo sapiens); assay: Inhibition of PGPH catalytic activity of 20S proteasome beta1 in human LCL cells after 12 hrs
[6] = test system: 20S proteasome beta1 subunit (Homo sapiens); assay: Inhibition of PGPH catalytic activity of 20S proteasome beta1 in human LCL cells after 12 hrs by in vivo assay
JIYOYE = assay: Cytotoxicity against human Jijoye cells at 10 uM after 3 days by trypan blue exclusion assay; assay type: cell-based; conditions: 72 h
Method in brief: (§1)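 LCL and Burkitt's lymphoma JiJoye cells seeded in duplicate at 50 × 10³ cells/mL in medium with 10% FCS. Exposed to 0.1–10 μM compound or medium alone. Viability and proliferation followed for 3 days by Trypan blue exclusion and cell counting.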

[7] = Cytotoxicity against human LCL cells at 10 uM after 3 days by trypan blue exclusion assay; assay type: cell-based; conditions: 72 h
Method in brief: as §1

| SMILES | IC50 [1] [nM] | IC50 [2] [nM] | IC50 [3] [nM] | IC50 [4] [nM] | IC50 [5] [nM] | IC50 [6] [nM] | Activity (JIYOYE) | Activity [7] |
| --- | --- | --- | --- | --- | --- | --- | --- | --- |
| Cc1c(O)cccc1C(=O)N[C@H](C(=O)N[C@@H](CO)C(=O)N[C@H](/C=C/C(=O)n1cccc1)CC(C)C)C(C)C | > 10000 | – | – | > 10000 | 178 | – | – | – |
| CC(C)C[C@@H](/C=C/C(=O)n1cccc1)NC(=O)[C@H](CO)NC(=O)[C@@H](NC(=O)CCCCCCCNC(=O)OCc1ccccc1)C(C)C | 5080 | > 10000 | > 10000 | > 10000 | 36 | 58 | Not Active | Not Active |
| CC[C@H](C)[C@H](NC(=O)[C@H]([C@@H](C)CC)N(C)C(C)=O)C(=O)N[C@H](C(=O)N[C@@H](CC(C)C)C(=O)[C@@]1(C)CO1)[C@@H](C)O [EPOXOMYCIN] | 5 | – | – | – | – | – | – | – |
| CC(C)C[C@@H](C=O)NC(=O)[C@H](CC(C)C)NC(=O)[C@H](CC(C)C)NC(=O)OCc1ccccc1 [MG-132] (Cbz-Leu-Leu-Leu-aldehyde) | 2 | – | – | 1080 | – | – | – | – |

More lines, main results first:

| IC50 [1] [nM] | IC50 [2] [nM] | IC50 [3] [nM] | IC50 [4] [nM] | IC50 [5] [nM] | IC50 [6] [nM] | SMILES | Activity (JIYOYE) | Activity [7] |
| --- | --- | --- | --- | --- | --- | --- | --- | --- |
| > 10000 | > 10000 | > 10000 | > 10000 | 62 | 116 | CC(C)C[C@@H](/C=C/C(=O)n1cccc1)NC(=O)[C@H](CC(C)C)NC(=O)[C@H](CC(C)C)NC(=O)CCCCCCCNC(=O)OCc1ccccc1 | – | – |
| > 10000 | – | – | > 10000 | 122 | – | CC(C)C[C@@H](/C=C/C(=O)n1cccc1)NC(=O)[C@H](CO)NC(=O)[C@@H](NC(=O)OCc1ccccc1)C(C)C | – | – |
| 3630 | 5600 | > 10000 | > 10000 | 65 | 135 | Cc1c(O)cccc1C(=O)N[C@@H](CC(C)C)C(=O)N[C@@H](CC(C)C)C(=O)N[C@H](/C=C/C(=O)n1cccc1)CC(C)C | Not Active | Not Active |
| 7890 | – | – | > 10000 | 91 | – | CC(C)C[C@@H](/C=C/C(=O)n1cccc1)NC(=O)[C@H](CC(C)C)NC(=O)[C@H](CC(C)C)NC(=O)OCc1ccccc1 | – | – |
| > 10000 | > 10000 | > 10000 | > 10000 | 97 | 147 | CC(C)C[C@@H](/C=C/C(=O)n1cccc1)NC(=O)[C@H](CO)NC(=O)[C@@H](NC(=O)CCCCCNC(=O)OCc1ccccc1)C(C)C | – | – |
| > 10000 | – | – | > 10000 | 155 | – | CC(C)C[C@@H](/C=C/C(=O)n1cccc1)NC(=O)[C@H](CC(C)C)NC(=O)[C@H](CC(C)C)NC(=O)CCCCCNC(=O)OCc1ccccc1 | – | – |
